The subject of data set [1] is U-266. Description: Cytotoxicity against human U266B1 cells assessed as cell viability measured after 72 hrs by celltiter96 aqueous cell proliferation assay. It counts as functional, cell-based. The conditions noted are these: U-266, 72 h. The essentials:
(§1)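 Suspension cells in log phase plated at 5000 (RPMI8226) or 10000 (U266B1) cells per well. Viability read after 72 h by MTS-type CellTiter 96 AQueous One assay on a plate reader. IC50 reported, three repeats.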

Data set [2] deals with RPMI-8226. Briefly: Antitumour activity against luciferase expressing human RPMI8226 cells xenografted in NOD/SCID mouse assessed as tumor growth at 2 mg/kg, iv qd for 21 days by caliper method relative to control. It counts as functional. Put shortly:
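NOD/SCID mice given subcutaneous 5 × 10^6 luciferase-expressing RPMI-8226 cells. Randomized at mean tumour 100-150 mm3, n = 3 per group. Dosed i.v. 2 mg/kg QD for 3 weeks. Tumour also imaged by IVIS, ROI […] taken 3 min after D-luciferin 150 mg/kg. Caliper volume V = length×width²/2, RTV = Vt/V0. T/C% = mean RTV treated / mean RTV control × 100.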
Background: In xenograft studies the graft and the host belong to different species.

Data set [3] in a line: Half life in monkey liver microsomes at 1 uM pre-incubated for 5 mins followed by NADP+ addition and measured up to 20 mins by LC-MS analysis. Type of data set: ADME, Macaca mulatta, Microsome. The conditions noted are these: rhesus monkey. Background: Liver microsomes are a subcellular fraction often used to study metabolism.
For data set [4], the target named is T1, Proteasome Macropain subunit MB1 (Homo sapiens, UniProt P28074).
T1 sequence (P28074 whole entry): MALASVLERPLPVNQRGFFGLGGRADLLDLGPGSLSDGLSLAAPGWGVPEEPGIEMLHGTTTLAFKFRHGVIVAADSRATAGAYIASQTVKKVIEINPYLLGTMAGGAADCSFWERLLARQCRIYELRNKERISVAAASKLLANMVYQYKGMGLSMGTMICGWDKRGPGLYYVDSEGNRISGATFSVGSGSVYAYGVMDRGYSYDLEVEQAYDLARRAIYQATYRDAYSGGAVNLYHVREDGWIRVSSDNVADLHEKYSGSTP
Briefly: Inhibition of human chymotrypsin-like activity of 20S proteasome using Suc-LLVY-AMC as substrate pre-incubated for 10 mins followed by substrate addition and measured after 1 hr by spectrofluorimetry. The following applies: read-out: IC50.

Data set [5] has as its target Voltage-gated inwardly rectifying potassium channel KCNH2 (Homo sapiens, UniProt Q12809). Briefly: Inhibition of human ERG in HEK293 cells assessed as effect on QT interval. It counts as cell-based. The conditions noted are these: human, hek293.
A short description of data set [6]: Intrinsic clearance in dog liver microsomes at 1 uM pre-incubated for 5 mins followed by NADP+ addition and measured up to 20 mins by LC-MS analysis. Type of data set: ADME, Canis lupus familiaris, Microsome. The following applies: read-out: CLH.
The nature of data set [7]: Intrinsic clearance in human liver microsomes at 1 uM pre-incubated for 5 min followed by NADP+ addition and measured up to 20 mins by LC-MS analysis. Type of data set: ADME, Microsome. The following applies: read-out: CLH. Put shortly: (§2)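 Mixture held 1 µM compound, 0.5 mg/mL microsomal protein (in-house pooled Balb/c mouse or pooled human), 100 mM Tris-HCl pH 7.4, and an NADPH-generating system (5 mM isocitric acid, 0.2 U/mL isocitric dehydrogenase, 5 mM MgCl2, 1 mM NADP+). Preincubated 5 min at 37 °C, started with NADP+, sampled at 0, 5, 10, 20 min. Quenched with cold acetonitrile containing 1 µM phenytoin internal standard. Compound loss measured by LC-MS/MS. Controls omitted NADPH and/or microsomes.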

The nature of data set [8]: Intrinsic clearance in rat liver microsomes at 1 uM pre-incubated for 5 mins followed by NADP+ addition and measured up to 20 mins by LC-MS analysis. Type of data set: ADME, Microsome. The following applies: read-out: CLH.
Data set [9] is described as follows: Intrinsic clearance in monkey liver microsomes at 1 uM pre-incubated for 5 min followed by NADP+ addition and measured up to 20 mins by LC-MS analysis. Type of data set: ADME, Macaca mulatta, Microsome. The following applies: rhesus monkey, read-out: CLH.
For data set [10], the system named is RPMI-8226. Description: Cytotoxicity against human RPMI8226 cells assessed as cell viability measured after 72 hrs by celltiter96 aqueous cell proliferation assay. Type of data set: functional, cell-based. The following applies: RPMI-8226, 72 h. The essentials:
as §1

A short description of data set [11]: Potency index, ratio of compound half life in human liver microsomes to carfilzomib half life in human liver microsomes. Type of data set: ADME, Microsome.
A short description of data set [12]: Half life in BALB/c mouse liver microsomes at 1 uM pre-incubated for 5 mins followed by NADP+ addition and measured up to 20 mins by LC-MS analysis. It counts as ADME, Microsome. The essentials:
as §2

Data set [13] deals with ARH-77. Description: Antitumour activity against human ARH77 cells xenografted in nude mouse assessed as tumor growth at 5mg/kg, iv dosed at day 1 ,4, 8 ,11, 15 and 18 for 3 weeks and measured every 2 days by caliper method relative to control. It counts as functional. The essentials: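 Nude mice given subcutaneous 1 × 10^7 ARH77 cells. Randomized at mean tumour 100-150 mm3 into treatment and control groups, n = 5. Dosed i.v. 5 mg/kg on days 1, 4, 8, 11, 15 and 18 for 3 weeks. Tumours sized by caliper, V = length×width²/2, RTV = Vt/V0. T/C% = mean RTV treated / mean RTV control × 100.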

Data set [14] in a line: Intrinsic clearance in BALB/c mouse liver microsomes at 1 uM pre-incubated for 5 mins followed by NADP+ addition and measured up to 20 mins by LC-MS analysis. The following applies: read-out: CLH. It counts as ADME, Microsome. The essentials:
as §2

Data set [15] can be described thus: Half life in dog liver microsomes at 1 uM pre-incubated for 5 mins followed by NADP+ addition and measured up to 20 mins by LC-MS analysis. Type of data set: ADME, Canis lupus familiaris, Microsome.
Data set [16] in a line: Half life in rat liver microsomes at 1 uM pre-incubated for 5 mins followed by NADP+ addition and measured up to 20 mins by LC-MS analysis. Type of data set: ADME, Microsome.
A short description of data set [17]: Half life in human liver microsomes at 1 uM pre-incubated for 5 mins followed by NADP+ addition and measured up to 20 mins by LC-MS analysis. It counts as ADME, Microsome. The essentials:
as §2

The text below walks through data of ChEMBL document CHEMBL4393740, “Preparation and biological evaluation of soluble tetrapeptide epoxyketone proteasome inhibitors” (Bioorg Med Chem, 2019).

Sequence of Voltage-gated inwardly rectifying potassium channel KCNH2 (Q12809 whole entry): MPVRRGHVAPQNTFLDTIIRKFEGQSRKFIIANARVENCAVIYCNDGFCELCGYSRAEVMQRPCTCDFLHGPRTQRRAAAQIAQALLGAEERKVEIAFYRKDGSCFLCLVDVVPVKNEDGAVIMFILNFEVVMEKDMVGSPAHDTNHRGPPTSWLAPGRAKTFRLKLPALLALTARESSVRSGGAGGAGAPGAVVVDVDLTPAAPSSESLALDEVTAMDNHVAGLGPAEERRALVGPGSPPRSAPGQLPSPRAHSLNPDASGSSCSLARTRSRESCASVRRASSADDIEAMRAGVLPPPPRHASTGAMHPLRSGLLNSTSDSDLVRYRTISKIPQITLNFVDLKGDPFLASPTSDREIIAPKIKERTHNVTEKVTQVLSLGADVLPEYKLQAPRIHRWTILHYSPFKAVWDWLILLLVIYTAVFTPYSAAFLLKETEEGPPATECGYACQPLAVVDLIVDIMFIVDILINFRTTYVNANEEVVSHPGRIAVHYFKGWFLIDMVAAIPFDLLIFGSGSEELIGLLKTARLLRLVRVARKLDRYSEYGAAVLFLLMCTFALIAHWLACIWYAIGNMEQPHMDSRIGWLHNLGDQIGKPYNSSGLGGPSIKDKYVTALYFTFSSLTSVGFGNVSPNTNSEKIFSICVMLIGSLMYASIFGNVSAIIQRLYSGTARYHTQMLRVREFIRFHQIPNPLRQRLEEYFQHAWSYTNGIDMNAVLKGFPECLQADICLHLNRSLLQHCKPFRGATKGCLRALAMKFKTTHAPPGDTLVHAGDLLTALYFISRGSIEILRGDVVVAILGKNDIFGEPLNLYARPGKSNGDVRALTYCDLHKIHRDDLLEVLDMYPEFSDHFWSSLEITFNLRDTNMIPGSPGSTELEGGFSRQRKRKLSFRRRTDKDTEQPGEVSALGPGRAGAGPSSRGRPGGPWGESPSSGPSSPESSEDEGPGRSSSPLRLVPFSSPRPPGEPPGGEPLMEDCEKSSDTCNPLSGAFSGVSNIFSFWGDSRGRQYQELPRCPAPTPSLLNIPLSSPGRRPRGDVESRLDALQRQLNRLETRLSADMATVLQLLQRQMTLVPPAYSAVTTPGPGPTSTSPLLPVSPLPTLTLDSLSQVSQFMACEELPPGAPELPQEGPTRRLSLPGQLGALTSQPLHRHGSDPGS

A word on the IC50: it is the concentration that inhibits the measured activity by half. A word on the T/C: it is the ratio of treated to control. What is called half-life is the time in which the quantity being followed falls by half. Regarding `CC(C)C[C@H](NC(=O)[C@H](Cc1cscn1)NC(=O)CN1CCOCC1)C(=O)N[C@@H](Cc1ccccc1)C(=O)N[C@@H](CC(C)C)C(=O)[C@@]1(C)CO1`, the IC50 in [1] was found to be 24.5 nM; in data set [4], 36.8 nM; in data set [10], 27.7 nM. Also, the results for the T/C in data set [2] and in data set [13] were 49.5% and 37.6%, respectively. In addition, the half-life at 1 µM turned out to be 0.211 min in [3]; 1.1 min in [12]; 0.243 min in [15]; 1.36 min in [16]; 1.07 min in data set [17]. Also, the “inhibition (INH)” value in data set [5] is “Not Active”. Also, the microsomal CLint at 1 µM in data set [6] amounted to 5710 µL/min/mg; in data set [7], 1300 µL/min/mg; in data set [8], 1020 µL/min/mg; in data set [9], 6560 µL/min/mg; in data set [14] it was 1250 µL/min/mg. For the same compound, in data set [11], the Ratio came to 4.
